Experimental data taken from ChEMBL document CHEMBL4033629, “Synthesis, biological evaluation and molecular modeling of 2-Hydroxyisoquinoline-1,3-dione analogues as inhibitors of HIV reverse transcriptase associated ribonuclease H and polymerase” (Eur J Med Chem, 2017).
pIC50: −log10 of the molar value. Activity calls are given as the source filed them. No cut-off for these calls is given here.

Columns and labels:
[1] = Inhibition of full length HIV RT-RNase H activity using 18-nucleotide 3'-fluorescein-labeled RNA/5'-dabsyl-labeled DNA hybrid as substrate; set-up: species or system Human immunodeficiency virus
How it was run: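 Duplex substrate reports random internal RNA cleavage. A known RNase H inhibitor served as positive control. IC50 is the concentration giving 50% inhibition, reported as the mean of two or three independent experiments.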

[2] = Inhibition of full length HIV reverse transcriptase polymerase activity; set-up: species or system Human immunodeficiency virus
How it was run: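 RT was pre-incubated with primer-template duplex before compound was tested. The IC50 is the concentration giving 50% inhibition. It is reported as mean ± SD from three independent experiments for some analogues, and as the mean of two independent experiments for others.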

[3] = tested on: Human immunodeficiency virus 1; assay: Antiviral activity against HIV1 3B infected in human CEM-SS cells assessed as inhibition of viral-induced cytopathic effect at 10 uM by colorimetric method; assay type: functional, cell-based
How it was run: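 CEM-SS cells were mixed with HIV-1 IIIB and test compound at 10 µM and incubated 6 days. Virus was pre-titered so that virus control wells lost 70 to 95% of cell viability. Each plate had cell-only, virus, compound toxicity and compound colorimetric control wells. Protection from virus-induced cytopathic effect was read colorimetrically.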

SMILES | pIC50 [1] | pIC50 [2] | Activity [3]
O=C1Cc2cc(-c3cc4ccccc4o3)ccc2C(=O)N1O | 5.96 | 5.82 | inactive
O=C1Cc2ccc(I)cc2C(=O)N1O | 5.85 | 5.72 | inactive
O=C1Cc2cc(-c3ccc4c(c3)OCO4)ccc2C(=O)N1O | 5.92 | 5.77 | inactive
O=C1Cc2ccc(-c3cccs3)cc2C(=O)N1O | 5.77 | 5.60 | inactive
O=C1Cc2ccc(-c3cc4ccccc4o3)cc2C(=O)N1O | 6.05 | 5.80 | inactive
O=C1Cc2ccc(-c3ccc(F)c(F)c3)cc2C(=O)N1O | 5.70 | 5.55 | inactive
O=C(Nc1ccc2c(c1)CC(=O)N(O)C2=O)c1ccc(F)cc1 | 6.70 | 6.10 | inactive
O=C1Cc2cc(-c3ccc(F)c(F)c3)ccc2C(=O)N1O | 5.89 | 5.68 | inactive
COc1cc2c(cc1-c1ccc(F)cc1F)CC(=O)N(O)C2=O | 5.80 | 5.54 | inactive
O=C1Cc2c(cccc2-c2ccco2)C(=O)N1O | 5.70 | 5.68 | inactive
COc1cc2c(cc1-c1ccco1)CC(=O)N(O)C2=O | 5.80 | 5.21 | inactive
O=C1Cc2cc(-c3ccoc3)ccc2C(=O)N1O | 5.85 | 5.70 | inactive
O=C(Cc1ccc(F)cc1)Nc1ccc2c(c1)CC(=O)N(O)C2=O | 6.52 | 5.77 | inactive
O=C1Cc2ccc(-c3ccco3)cc2C(=O)N1O | 5.92 | 5.89 | inactive
O=C1Cc2c(Cc3ccc(C(F)(F)F)cc3)cccc2C(=O)N1O | 6.08 | 5.13 | inactive
O=C1Cc2cc(-c3ccco3)ccc2C(=O)N1O | 5.96 | 5.82 | inactive
Cc1ccc(Cc2cccc3c2CC(=O)N(O)C3=O)cc1 | 6.00 | 5.10 | inactive
O=C1Cc2c(cccc2-c2ccccc2)C(=O)N1O | 5.85 | < 4.60 | inactive
O=C1Cc2c(Cc3ccc(F)cc3F)cccc2C(=O)N1O | 6.09 | 5.03 | inactive
O=C1Cc2cc(-c3csc4ccccc34)ccc2C(=O)N1O | 5.96 | 5.89 | inactive
O=C(Cc1ccccc1)Nc1ccc2c(c1)CC(=O)N(O)C2=O | 6.70 | 5.85 | inactive
O=C1Cc2cc(-c3cccc4c3sc3ccccc34)ccc2C(=O)N1O | 5.74 | 5.80 | inactive
O=C1Cc2cc(-c3cccs3)ccc2C(=O)N1O | 5.77 | 5.77 | inactive
COc1cc2c(cc1-c1ccc(F)cc1)CC(=O)N(O)C2=O | 5.85 | 5.43 | inactive
O=C1Cc2c(Cc3ccc(Br)cc3)cccc2C(=O)N1O | 6.22 | 5.85 | inactive
COc1cc2c(cc1-c1ccccc1)CC(=O)N(O)C2=O | 5.89 | 5.09 | inactive
O=C(Nc1ccc2c(c1)CC(=O)N(O)C2=O)c1ccccc1 | 6.70 | 6.40 | inactive
O=C1Cc2c(cccc2-c2ccc(F)cc2F)C(=O)N1O | 5.82 | 4.60 | inactive
